Measured values gathered from unrelated publications.
Lines come from different studies, so protocols differ.
Target: Tyrosine-protein kinase Tec (TEC, Homo sapiens, UniProt P42680)
Sequence (P42680 1-631, as in one of the studies): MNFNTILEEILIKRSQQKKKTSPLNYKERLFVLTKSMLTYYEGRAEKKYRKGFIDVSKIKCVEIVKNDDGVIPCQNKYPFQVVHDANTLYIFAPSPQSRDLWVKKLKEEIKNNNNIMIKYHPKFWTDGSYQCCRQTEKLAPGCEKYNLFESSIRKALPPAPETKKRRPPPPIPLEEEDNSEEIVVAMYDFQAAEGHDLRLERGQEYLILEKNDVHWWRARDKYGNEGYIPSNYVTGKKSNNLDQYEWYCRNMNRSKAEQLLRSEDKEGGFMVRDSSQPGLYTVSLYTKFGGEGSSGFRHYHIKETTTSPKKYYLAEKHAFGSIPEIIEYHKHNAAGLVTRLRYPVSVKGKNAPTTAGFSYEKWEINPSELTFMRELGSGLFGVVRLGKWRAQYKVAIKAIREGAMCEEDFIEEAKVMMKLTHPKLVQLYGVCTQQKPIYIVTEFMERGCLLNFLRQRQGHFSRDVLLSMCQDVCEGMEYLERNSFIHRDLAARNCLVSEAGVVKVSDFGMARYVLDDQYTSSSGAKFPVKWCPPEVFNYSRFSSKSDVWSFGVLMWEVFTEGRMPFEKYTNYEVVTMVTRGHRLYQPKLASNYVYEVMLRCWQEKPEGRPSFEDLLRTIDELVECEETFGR

| Compound | assay | conditions | remaining binding [%] |
| --- | --- | --- | --- |
| C[C@@H]1CN(c2cc(-c3n[nH]c4ccc(OC5(C)CC5)cc34)ncn2)C[C@H](C)O1 | cell-free assay, competition with immobilised ligand | 0.1 µM | 74 |
| CN(C)c1nccc(-c2cnn3ncccc23)n1 | binding | 1 µM | 90 |
| CCN1CCN(Cc2ccc(C(=O)Nc3ccc(C)c(Oc4ccc5c(c4)CC(=O)N5)c3)cc2C(F)(F)F)CC1 | binding, competition with immobilised ligand | 1 µM | 98 |
| CN(c1nccc(-c2cnn3ncccc23)n1)C1CC1 | binding | 1 µM | 100 |
| CCS(=O)(=O)c1cc2cc(C[C@@](O)(CC(C)(C)c3ccc(F)cc3C(N)=O)C(F)(F)F)[nH]c2cn1 | cell-free assay, competition with immobilised ligand | 1 µM | 100 |
| COc1ncc2cc3ccccc3nc2c1C#N | binding, competition with immobilised ligand | 5 µM | 100 |
| O=C(O)[C@H]1[C@H](Cn2nnc3ccccc3c2=O)CC[C@@H]1C(=O)c1ccc(OCCC2CCOCC2)cc1 | binding, competition with immobilised ligand | 1 µM | 100 |
| CNC(=O)[C@@H]1CC[C@@H](n2c(-c3ccc4cnccc4c3)nc3ccc(C(=O)NCc4cccc(C(N)=O)c4)cc32)C1 | binding, competition with immobilised ligand | 1 µM | 100 |
| CN(C)c1nccc(-c2cnc3ncccn23)n1 | binding | 1 µM | 100 |
| CCC(=O)N[C@H]1CC[C@@H](C(=O)N(C)c2ccc(-c3nc4ccccc4o3)cc2)C1 | cell-free assay, competition with immobilised ligand | 1 µM | 100 |
| CN(C)c1ncc(F)c(-c2cnn3ncccc23)n1 | binding | 1 µM | 100 |
| O=c1nc(-c2ccccn2)sc2ccccc12 | binding, competition with immobilised ligand | 1 µM | 82 |
| C[C@@H](c1ccc(-n2cnc3c(N)ncnc32)cc1)N1CCc2nn(C)c(Cc3ccccc3)c2C1=O | binding, competition with immobilised ligand | 0.1 µM | 63 |
| O=C(Nc1cccnn1)N1CCC(=Cc2cccc(Oc3ccc(C(F)(F)F)cn3)c2)CC1 | cell-free assay, competition with immobilised ligand | 1 µM | 100 |
| N[C@@H]1CCN(c2nccc(-c3cnn4ncccc34)n2)C1 | binding | 1 µM | 95 |
| O=C(c1ccc(Nc2ncc(Cl)c(-c3cc4ccccc4s3)n2)cc1)N1CCC(N2CCCC2)CC1 | binding, competition with immobilised ligand | 1 µM | 99 |
| C[C@@H]1CCN(c2nccc(-c3cnn4ncccc34)n2)C1 | binding | 1 µM | 90 |
| O=C(NCCCN1CCOCC1)c1ccc(Nc2ncc(Cl)c(-c3ccc(Cl)s3)n2)cc1 | binding, competition with immobilised ligand | 1 µM | 100 |
| COc1cnc(Nc2cccc(S(N)(=O)=O)c2)nc1N1CCN(c2ccccc2)C(=O)C1 | binding, competition with immobilised ligand | 1 µM | 100 |
| Cc1cnc(Nc2ccc(C(=O)N3CCC(N4CCCC4)CC3)cc2)nc1-c1cc2ccccc2s1 | binding, competition with immobilised ligand | 1 µM | 100 |
| O=C(NCC1CCOCC1)c1n[nH]cc1NC(=O)c1c(F)cccc1F | binding, competition with immobilised ligand | 1 µM | 100 |
